Screens (PubChem)
M4 antag: CHRM4 antagonism in calcium assay. P08173. CHO-hM4 cells, ACh EC80, Fluo-8 calcium fluorescence. inhibition, % at 3 µM. 0.73% of 360,000 active. AID 624125;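 active = inhibition above its plate's cutoff, the mean inhibition of sample wells plus 3 SD, cut at about 27% in these data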;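 note: 0% = acetylcholine EC80 with DMSO and 100% = DMSO without agonist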
Target sequence (P08173 whole entry, looked up): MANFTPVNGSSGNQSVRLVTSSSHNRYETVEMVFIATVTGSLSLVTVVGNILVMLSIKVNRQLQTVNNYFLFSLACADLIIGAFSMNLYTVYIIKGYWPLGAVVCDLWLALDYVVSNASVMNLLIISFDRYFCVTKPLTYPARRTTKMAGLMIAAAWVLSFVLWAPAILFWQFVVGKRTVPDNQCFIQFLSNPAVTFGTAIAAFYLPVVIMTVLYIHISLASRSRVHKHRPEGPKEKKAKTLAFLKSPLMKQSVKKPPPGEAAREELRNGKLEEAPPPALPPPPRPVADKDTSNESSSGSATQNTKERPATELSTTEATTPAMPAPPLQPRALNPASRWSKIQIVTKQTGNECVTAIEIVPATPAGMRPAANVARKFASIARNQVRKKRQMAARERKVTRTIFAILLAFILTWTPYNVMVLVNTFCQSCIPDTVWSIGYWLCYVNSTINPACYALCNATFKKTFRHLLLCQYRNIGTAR
CHRM5 antagonist: blocks acetylcholine activation of human M5 receptor. P08912. CHO-hM5 cells, Fluo-8 calcium fluorescence, ACh EC80. inhibition, % at 3 µM. 0.59% of 360,000 active. AID 624040;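 active = inhibition above a per-plate cutoff, the mean of that plate's test compounds plus 3 SD, cut at about 27% in these data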;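 note: 0% = acetylcholine EC80 with DMSO and 100% = DMSO without agonist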
M4 PAM: positive allosteric modulators of human muscarinic M4 receptor; P08173; CHO-K1 hM4/Gqi5, Fluo-8 calcium fluorescence, ACh EC20; 0% = ACh EC20, 100% = maximal ACh; activation, % at 3 µM; 0.4% of 360,000 active; AID 624126;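 active = activation above its plate's cutoff, the mean activation of sample wells plus 3 SD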
CHRM4 agonist: CHRM4 agonism in calcium assay | CHO-K1 hM4/Gqi5, Fluo-8 calcium fluorescence; vehicle 0%, full acetylcholine response 100% | activation, % at 3 µM | 0.14% of 360,000 active;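 active = activation above the run mean over all test wells plus 3 SD, cut at about 32% in these data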;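 note: peak over basal fluorescence ratio per well then scaled between controls; 0% = DMSO wells and 100% = acetylcholine at EC100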
M5 PAM: potentiates acetylcholine response at human M5 receptor. P08912. CHO-K1 hM5, Fluo-8 calcium, ACh EC20 PAM; 0% = ACh EC20, 100% = ACh EC100. activation, % at 3 µM. 0.3% of 360,000 active. AID 624038;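 active = activation above the run cutoff, the mean activation of all test compounds plus 3 SD, cut at about 18% in these data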
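Measured by: Fluo-8 calcium fluorescence; material: human M5 receptor in CHO-K1 cells; schedule: Post-acetylcholine fluorescence recording 140 s; benchmarks: low control EC20 acetylcholine (0%), high control EC100 acetylcholine (100%); read-out: Max/basal fluorescence ratio as % of EC20–EC100 ACh window; compound: single dose, 3 µM nominal final test concentration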
M5 ag: agonists of human muscarinic M5 receptor (CHRM5); activation, % at 3 µM; P08912; CHO-K1 hM5 cells, Fluo-8 calcium fluorescence; 0% DMSO wells, 100% maximal acetylcholine response; 0.19% of 360,000 active;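 active = activation above the run's mean over test compounds plus 3 SD, cut at about 23% in these data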;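 note: signal is peak over basal fluorescence ratio across the kinetic read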
The depositor's hits bear a star. The list is not random: actives were taken first. Their share in the collection is about 1.8%.

SMILES	M4 antag	CHRM5 antagonist	M4 PAM	CHRM4 agonist	M5 PAM	M5 ag
N#CC(C#N)=C1C=CC=CN1/C(=C\c1ccco1)C(=O)c1ccc(Cl)cc1	55.0*	8.2	-11.5	2.9	1.7	-2.8
CCCNC(=O)C1(C)CCCN(Cc2c3ccccc3nn2C)C1 (configuration not stated)	-8.4	0.5	-2.0	2.6	-3.1	2.3
O=C1CCCC(O)=C1N=Nc1cccc(C(=O)O)c1	-2.1	-8.7	20.4*	3.2	-7.1	-5.9
O=C(Nc1ccc(Cl)cc1)Nc1ccc(N2CCCC2)c(S(=O)(=O)Nc2ccccc2Cl)c1	16.5	27.4*	-5.4	6.1	-15.3	-0.7
COc1ccc2c(c1)CC(N1CCN(C)CC1)c1cc(OC)ccc1S2 (configuration not stated)	4.5	7.4	-15.4	11.9	-10.4	-18.0
CCCC(CCC(=O)NC1CCCCC1)C(=O)O (configuration not stated)	1.9	-4.0	3.6	0.2	-2.1	-0.3
c1ccc2c(c1)CC(N1CCCCC1)c1ccccc1S2 (configuration not stated)	-17.6	2.5	-24.2	-0.7	-31.5	-20.4
CN1/C(=C/C=C(C#N)C#N)C(C)(C)c2ccccc21	-6.2	1.4	-6.8	-0.2	8.8	1.9
Cc1cccc(OC(=O)NCCOC(=O)N(O)c2ccc(Cl)cc2)c1	10.0	32.2*	15.7	12.0	-12.7	7.3
O=C(COC(=O)c1c[nH]c2ccccc12)Nc1ccc(F)cc1	5.2	4.0	0.8	2.7	-6.2	3.8
Cn1c(N)c(C(=O)COC(=O)Cc2ccsc2)c(=O)n(C)c1=O	3.1	-4.3	22.4*	2.8	6.6	0.1
Cc1ccc(S(=O)(=O)N2CCC(c3nnc(SCCN4CCCC4)n3C)CC2)cc1	11.4	7.7	-10.5	-0.1	-5.0	-7.4
COc1cc(CN2C(=O)C(C)ON=C2c2ccccc2F)cc(OC)c1 (configuration not stated)	-5.5	-0.7	10.5	0.6	-1.3	-2.5
CC(C)c1ccc(N2C(=O)CSC23C(=O)N2CCCc4cccc3c42)cc1 (configuration not stated)	89.6*	47.9*	-34.5	-1.8	-22.6	-11.0
CCCNC(=O)C1(C)CCCN(C(=O)Cc2ccc3ccccc3c2)C1 (configuration not stated)	-6.7	4.7	3.9	2.5	-1.2	0.8
Cc1ccc(S(=O)(=O)Nc2ccc3c(c2)nc(CCN2CCN(c4ccccn4)CC2)n3C)cc1	16.8	14.1	-12.0	5.3	-6.5	-9.3
COc1ccc(N2CCN(C(=O)c3oc4ccccc4c3NC(=O)CCc3cc(OC)no3)CC2)cc1	-16.6	1.5	-10.2	9.0	-1.9	-1.1
CCC1CCCCN1CCCNC(=O)CNC(=O)c1nn(-c2ccc(OC)c(Cl)c2)c(=O)c2ccccc12 (configuration not stated)	37.2*	10.0	-18.2	2.5	-2.4	-7.2
CN(C)c1nc(OCCOC(=O)c2ccccc2)nc(N(C)C)n1	2.3	-6.1	0.8	-0.3	-5.5	26.2*
CCN1C(=O)/C(=C\N2CCCCCC2)SC1=S	69.3*	32.0*	-22.4	1.8	-21.7	-5.9
C=C[C@@H]1c2cc(C)ccc2N(S(=O)(=O)c2ccc(C)cc2)[C@H](c2ccccc2)C1(C#N)C#N	0.2	-19.4	9.9	0.2	19.4*	3.1
CCOC(=O)C1=C(N)Oc2c(oc(CO)cc2=O)C1c1ccc(Cl)cc1 (configuration not stated)	10.6	-2.0	-1.2	1.1	18.3*	2.5
CCN(CC)C(=O)c1oc2ccc(S(=O)(=O)N3CCCCCC3)cc2c1C	5.0	8.7	-5.9	10.8	-11.0	2.8
